Measured values reported in publication PMC2738612 (Biochemistry, 2009).
Positions count from the first letter of the chain named.

Legend:
MMP-2 CBD modules = conditions: cited from earlier work
native type I collagen = assay: Surface plasmon resonance binding to immobilized native type I collagen; parameters: species or system rat; conditions: 1 µM analyte, Biacore buffer pH 7.4; compared to WT CBD
In short: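 Native non-pepsin-treated acid-soluble rat tail type I collagen in 10 mM sodium acetate, pH 4.5, was amine-coupled to EDC/NHS-activated CM5 chips at ~3000 RU, then ethanolamine-blocked; an uncoated flow cell served as control. Analytes at 1 µM in 10 mM HEPES, 150 mM NaCl, 0.005% P20, pH 7.4, flowed at 5 µl/min for 6 min. RU were averaged over 5 s before injection end. Chips were regenerated with 6 M guanidine-HCl, with WT CBD run at the start and end of each series.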

[1] = tested on: gelatin (denatured type I collagen); assay: Surface plasmon resonance binding to immobilized gelatin; parameters: species or system rat; conditions: 1 µM analyte, Biacore buffer pH 7.4; compared to WT CBD
[2] = biological target: denatured type I collagen (gelatin), rat tail (rat, UniProt P02454 152-1207; P02466 86-1125); assay: SPR
Chain of denatured type I collagen (gelatin), rat tail (P02454 152-1207, chain 1 of 2): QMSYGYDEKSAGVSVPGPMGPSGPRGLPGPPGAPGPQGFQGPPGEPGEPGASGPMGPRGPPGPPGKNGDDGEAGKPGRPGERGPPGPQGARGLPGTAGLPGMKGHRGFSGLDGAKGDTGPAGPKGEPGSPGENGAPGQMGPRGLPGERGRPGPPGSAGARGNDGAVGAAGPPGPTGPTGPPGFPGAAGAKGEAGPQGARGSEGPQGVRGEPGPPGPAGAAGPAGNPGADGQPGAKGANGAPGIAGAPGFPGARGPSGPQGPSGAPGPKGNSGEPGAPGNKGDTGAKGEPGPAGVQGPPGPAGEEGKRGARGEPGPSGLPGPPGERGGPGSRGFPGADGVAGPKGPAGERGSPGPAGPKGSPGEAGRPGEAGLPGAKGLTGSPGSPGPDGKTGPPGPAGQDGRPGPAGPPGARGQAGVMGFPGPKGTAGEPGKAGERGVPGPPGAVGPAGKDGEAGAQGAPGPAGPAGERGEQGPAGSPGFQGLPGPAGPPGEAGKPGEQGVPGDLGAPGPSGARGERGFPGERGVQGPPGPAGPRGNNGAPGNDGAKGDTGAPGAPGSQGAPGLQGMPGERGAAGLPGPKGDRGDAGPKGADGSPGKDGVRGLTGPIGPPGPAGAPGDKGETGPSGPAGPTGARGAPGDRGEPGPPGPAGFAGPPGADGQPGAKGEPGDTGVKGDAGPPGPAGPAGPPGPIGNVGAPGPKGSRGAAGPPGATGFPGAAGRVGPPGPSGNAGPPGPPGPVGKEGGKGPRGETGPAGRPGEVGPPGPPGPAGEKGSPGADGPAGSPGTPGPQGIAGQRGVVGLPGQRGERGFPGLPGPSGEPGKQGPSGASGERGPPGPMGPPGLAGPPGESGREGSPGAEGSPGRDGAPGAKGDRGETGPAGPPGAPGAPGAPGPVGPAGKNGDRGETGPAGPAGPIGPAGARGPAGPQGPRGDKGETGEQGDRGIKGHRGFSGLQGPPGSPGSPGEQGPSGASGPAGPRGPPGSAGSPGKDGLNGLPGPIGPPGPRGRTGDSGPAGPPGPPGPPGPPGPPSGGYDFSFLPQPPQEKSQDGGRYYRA
Chain of denatured type I collagen (gelatin), rat tail (P02466 86-1125, chain 2 of 2): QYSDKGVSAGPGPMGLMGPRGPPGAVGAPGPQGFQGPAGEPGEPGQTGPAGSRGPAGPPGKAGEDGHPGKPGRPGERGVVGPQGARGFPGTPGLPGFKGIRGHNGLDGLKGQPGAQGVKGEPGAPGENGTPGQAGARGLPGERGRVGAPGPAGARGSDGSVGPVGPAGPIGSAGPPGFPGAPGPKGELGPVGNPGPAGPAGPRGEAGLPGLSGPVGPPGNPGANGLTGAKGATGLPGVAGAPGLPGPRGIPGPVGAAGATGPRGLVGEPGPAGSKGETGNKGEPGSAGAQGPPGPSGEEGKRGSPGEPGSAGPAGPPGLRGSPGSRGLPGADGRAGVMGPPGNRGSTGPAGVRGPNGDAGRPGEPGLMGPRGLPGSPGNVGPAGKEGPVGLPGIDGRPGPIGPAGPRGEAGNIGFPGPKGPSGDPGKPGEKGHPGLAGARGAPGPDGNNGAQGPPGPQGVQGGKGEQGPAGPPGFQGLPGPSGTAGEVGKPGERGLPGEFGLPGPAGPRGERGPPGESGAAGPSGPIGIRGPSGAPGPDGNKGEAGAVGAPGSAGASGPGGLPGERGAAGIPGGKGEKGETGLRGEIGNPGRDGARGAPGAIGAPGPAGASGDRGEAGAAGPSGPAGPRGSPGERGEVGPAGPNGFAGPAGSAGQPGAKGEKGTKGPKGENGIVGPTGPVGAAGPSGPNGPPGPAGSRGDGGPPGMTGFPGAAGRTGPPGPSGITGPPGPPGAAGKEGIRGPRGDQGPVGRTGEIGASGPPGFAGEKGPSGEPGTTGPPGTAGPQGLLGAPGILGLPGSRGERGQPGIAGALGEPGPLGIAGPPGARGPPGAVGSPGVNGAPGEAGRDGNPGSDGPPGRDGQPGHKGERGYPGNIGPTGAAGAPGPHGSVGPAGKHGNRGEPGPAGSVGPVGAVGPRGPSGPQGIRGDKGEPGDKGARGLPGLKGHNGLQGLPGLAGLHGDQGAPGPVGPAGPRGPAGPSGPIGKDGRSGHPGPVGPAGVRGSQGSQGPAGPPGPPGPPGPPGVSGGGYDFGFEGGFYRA

Molecule: (Pro-Pro-Gly)6
- relative affinity of modules 1 and 2 versus module 3 for collagen-like peptide (MMP-2 CBD modules): modules 1 and 2 have higher affinity
- spectral perturbations of isolated CBD module 2 (MMP-2 CBD modules; early NMR study): spectral perturbations of the surface-exposed aromatic residues Phe21, Tyr38, Trp40, Tyr47, Tyr53 and Phe55, as well as the neighboring Gly33-Gly37 segment

B1: Y^329A: rCBD variant, single-point alanine substitution at Y^329, module 2 (protein)
chain: APSPIIKFPGDVAPKTDKELAVQYLNTFYGCPKESCNLFVLKDTLKKMQKFFGLPQTGDLDQNTIETMRKPRCGNPDVANYNFFPRKPKWDKNQITYRIIGYTPDLDPETVDDAFARAFQVWSDVTPLRFSRIHDGEADIMINFGRWEHGDGYPFDGKDGLLAHAFAPGTGVGGDSHFDDDELWTLGEGQVVRVKYGNADGEYCKFPFLFNGKEYNSCTDTGRSDGFLWCSTTYNFEKDGKYGFCPHEALFTMGGNAEGQPCKFPFRFQGTSYDSCTTEGRTDGYRWCGTTEDYDRDKKAGFCPETAMSTVGGNSEGAPCVFPFTFLGNKYESCTSAGRSDGKMWCATTANYDDDRKWGFCPDQGYSLFLVAAHEFGHAMGLEHSQDPGALMAPIYTYTKNFRLSQDDIKGIQELYGASPDIDLGTGPTPTLGPVTPEICKQDIVFDGIAQIRGEIFFFKDRFIWRTVTPRDKPMGPLLVATFWPELPEKIDAVYEAPQEEKAVFFAGNEYWIYSASTLERGYPKPLTSLGLPPDVQRVDAAFNWSKNKKTYIFAGDKFWRYNEVKKKMDPGFPKLIADAWNAIPDNLDAVVDLQGGGHSYFFKGAYYLKLENQSLKSVKFGSIKSDWLGC
modifications: biotinylated for the microwell assay; left off: His tag, end not stated, state not stated
- binding to native type I collagen (SPR, RU) (native type I collagen): strong reduction in binding
- binding to gelatin / denatured type I collagen (SPR, RU) [1]: strong reduction in binding

B2: Y^381A: rCBD variant, single-point alanine substitution at Y^381, module 3 (protein)
chain: B1 chain with A300Y, Y352A
modifications: biotinylated for the microwell assay; left off: His tag, end not stated, state not stated
- binding to native type I collagen (SPR, RU) (native type I collagen): strong reduction in binding
- binding to gelatin / denatured type I collagen (SPR, RU) [1]: strong reduction in binding

B3: R^368A: rCBD variant, single-point alanine substitution at R^368, module 3 (protein)
chain: B1 chain with A300Y, R339A
modifications: biotinylated for the microwell assay; left off: His tag, end not stated, state not stated
- binding to native type I collagen (SPR, RU) (native type I collagen): strong reduction in binding
- binding to gelatin / denatured type I collagen (SPR, RU) [1]: strong reduction in binding

B4: W^374A: rCBD variant, single-point alanine substitution at W^374, module 3 (protein)
chain: B1 chain with A300Y, W345A
modifications: biotinylated for the microwell assay; left off: His tag, end not stated, state not stated
- binding to native type I collagen (SPR, RU) (native type I collagen): strong reduction in binding
- binding to gelatin / denatured type I collagen (SPR, RU) [1]: strong reduction in binding

B5: Recombinant collagen binding domain (CBD) from human MMP-2, wildtype (domain or fragment)
chain: VVRVKYGNADGEYCKFPFLFNGKEYNSCTDTGRSDGFLWCSTTYNFEKDGKYGFCPHEALFTMGGNAEGQPCKFPFRFQGTSYDSCTTEGRTDGYRWCGTTEDYDRDKKYGFCPETAMSTVGGNSEGAPCVFPFTFLGNKYESCTSAGRSDGKMWCATTANYDDDRKWGFCPDQ
modifications: 15N (or 15N and 13C) labelled for NMR; biotinylated for the microwell assay
- Kd [2]: 2.9 µM
